Hits are enriched below; roughly 2.5% of the tested compounds scored in any of these assays.
NR2E3 ag-1 = activates human photoreceptor nuclear receptor NR2E3 | Q9Y5X4 | GST-NR2E3/biotin-RetCOR TR-FRET, 1536-well | inhibition of corepressor binding, % at 4.78 µM | actives 0.12% (n = 320,000) | AID 2300;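 active = percent inhibition above the cutoff of mean plus 3 SD of all tested compounds, set per screening campaign, cut at about 20% in these data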;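 note: 0% = DMSO wells and 100% = biotin wells as full block of FRET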
Target sequence (Q9Y5X4 whole entry, looked up): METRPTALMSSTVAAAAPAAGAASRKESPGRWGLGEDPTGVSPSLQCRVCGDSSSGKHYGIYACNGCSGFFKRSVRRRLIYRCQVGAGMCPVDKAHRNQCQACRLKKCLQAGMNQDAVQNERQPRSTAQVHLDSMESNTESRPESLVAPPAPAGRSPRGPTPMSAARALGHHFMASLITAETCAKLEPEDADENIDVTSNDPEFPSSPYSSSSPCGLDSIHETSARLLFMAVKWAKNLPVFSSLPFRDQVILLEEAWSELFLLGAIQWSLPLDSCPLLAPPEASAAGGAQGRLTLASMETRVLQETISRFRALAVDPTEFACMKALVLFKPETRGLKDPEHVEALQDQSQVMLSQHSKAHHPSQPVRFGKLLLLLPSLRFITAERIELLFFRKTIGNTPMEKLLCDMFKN
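Material – GST-tagged NR2E3 plus biotinylated RetCOR corepressor · Quantity – NR2E3 fusion 1.35 nM · Times – 5 h incubation at 4 °C · Medium – pH 7.5 Tris-based buffer · Technique – TR-FRET, Eu(K)-anti-GST donor, streptavidin-D2 acceptor, ex 340, em 617/671 nm · Benchmarks – high control biotin, low control 0.6% DMSO · Format – 1536-well plates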
NR2E3 ag-2 = activates human NR2E3 receptor. Q9Y5X4. CHO-S Gal4-NCOR/VP16-NR2E3 two-hybrid, luciferase. inhibition of corepressor binding, % at 3.98 µM. actives 0.35% (n = 360,000);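 active = inhibition above the mean of all tested compounds plus 3 SD, cut at about 70% in these data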;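 note: 0% = DMSO with NR2E3 transfected cells and 100% = cells lacking NR2E3 construct; higher means lower luciferase signal from less NR2E3 corepressor binding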
NadD block = NadD (S. aureus) enzyme inhibition; purified NadD enzyme, colorimetric absorbance read-out; inhibition, % at 20 µM; actives 0.78% (n = 360,000); in the data active = inhibition above about 26%
MsrA inhibitor = inhibits bovine methionine sulfoxide reductase A. AID 651718. actives 0.75% (n = 360,000). inhibition, % at 15.5 µM. purified bovine MsrA, absorbance read-out; in the data active = inhibition above about 4.5%;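 note: 0% = vehicle wells with enzyme and 100% = reference inhibitor wells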
GalR3 antagonist = antagonists of human GalR3; actives 0.44% (n = 360,000); AID 651719; O60755; HEK293 GalR3-CNG cAMP membrane potential fluorescence; galR3 body fused to GalR1 C-terminus; inhibition, % at 3 µM;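 active = inhibition above the screen-wide average plus 3 SD, cut at about 13% in these data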;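 note: forskolin and galanin both at EC90 stimulate the cells; cAMP rise reported by CNG channel membrane potential dye signal; 0% = forskolin plus galanin with DMSO and 100% = forskolin alone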
MsrA act = bovine methionine sulfoxide reductase A activation | purified bovine MsrA, absorbance read-out | activation, % at 10.6 µM | actives 0.3% (n = 360,000); in the data active = activation above about 7.5%;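 note: 0% = vehicle and 100% = reference activator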
GalR3 antag conf = confirmation of human galanin receptor 3 antagonists. shares compounds with GalR3 antagonist. HEK293 GalR3 CNG cAMP biosensor, membrane potential fluorescence; galR3 fused to GalR1 carboxy tail; challenged with forskolin and galanin at EC90. inhibition, % at 3 µM. actives 59% (n = 1,600). AID 652245;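 active = inhibition above the primary screen's cutoff, the mean inhibition of all screened compounds plus 3 SD, cut at about 13% in these data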;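 note: 0% = forskolin plus galanin and 100% = forskolin alone with DMSO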
HEK-CNG parental = acts as nonspecific agonist in parental HEK-CNG cells. shares compounds with GalR3 antagonist. HEK293-CNG parental cells, cAMP membrane potential fluorescence; normalised: DMSO wells 0%, forskolin wells 100%. AID 652268. actives 10% (n = 1,600). activation, % at 3 µM; in the data active = activation above about 1.3%
An asterisk follows results filed as active; x = not tested or not shown.

SMILES | NR2E3 ag-1 | NR2E3 ag-2 | NadD block | MsrA inhibitor | GalR3 antagonist | MsrA act | GalR3 antag conf | HEK-CNG parental
COc1ccc(-c2csc(C(O)c3cccc(OC)c3)n2)cc1 (stereo not given) | x | 6 | 1 | 3 | -7 | -1 | x | x
O=C(Cn1nnc(-c2ccc(S(=O)(=O)N3CCCC3)cc2)n1)Nc1ccccc1-n1cccc1 | 1 | -29 | -8 | 0 | -7 | 4 | x | x
CCN1/C(=C/c2ccc3cc(C)cc(C)c3[n+]2CC)Sc2cc(C)ccc21 | x | 91* | 15 | -2 | 49* | 0 | 58* | 9.7*
Cc1ccc(C(=O)NCC(=O)Nc2ccc3c(c2)OCCO3)cc1 | 3 | -27 | 1 | 0 | 0 | -1 | x | x
CC1(C(=O)Nc2ccc(F)c(Cl)c2)Cc2c(-c3cccc(C(N)=O)c3)ccnc2O1 (stereo not given) | x | -17 | 2 | 0 | -2 | 1 | x | x
CCOC(=O)C1CCN(C2CCN(Cc3nc(-c4ccccc4)no3)CC2)CC1 | 3 | -5 | -4 | 2 | 13* | -2 | 0 | 0
CCOC(=O)c1c(C)c2c(n1C)CCC/C2=N\O | -1 | -6 | -6 | 0 | 66* | -11 | 32* | 0
CCOC(=O)CCCCC(=O)c1[nH]c(=O)[nH]c1CSc1nnc2c3ccccc3n(C(C)C)c2n1 | -22 | 8 | 6 | 1 | 31* | -3 | 18* | 0
NC(=O)C1CCN(C(=O)c2ccc3nc(N4CCCCC4)sc3c2)CC1 | -1 | -49 | -7 | -1 | 16* | 1 | 1 | 0
O=C(O)CC/C(=C\c1ccc(Cl)c([N+](=O)[O-])c1)c1nc2ccccc2s1 | 1 | 4 | 5 | 3 | -4 | -1 | x | x
COCCOC(=O)c1c(NC(=O)CN2c3ccccc3CC2C)sc(C(N)=O)c1C (stereo not given) | -1 | -21 | 1 | 1 | 17* | -5 | 10 | 1
CCN(Cc1cc2cc(OC)ccc2[nH]c1=O)C(=O)Cc1ccc(OC)cc1 | 0 | -4 | 4 | 1 | 1 | -3 | x | x
O=C(/C=C/c1cccc([N+](=O)[O-])c1)Nn1c(-c2ccccc2F)nc2ccccc2c1=O | -2 | -14 | 5 | 1 | 61* | -4 | 65* | 0
COc1ccccc1-n1c(SCC(=O)O)nc2c(sc(=S)n2-c2ccc(C)c(C)c2)c1=O | -4 | -10 | 2 | 2 | -5 | -4 | x | x
COc1cc(/C=N/NC(=O)c2cc3ccccc3cc2O)ccc1OCCN1CCCCC1 | 3 | 0 | 24 | 0 | -3 | -2 | x | x
COc1ccc2c(c1)O[C@H]1c3ccc(O)cc3OC[C@@H]21 | -1 | -54 | 1 | 0 | -6 | -2 | x | x
O=C(N/N=C/c1cc(Br)c(Br)s1)c1ccncc1 | -3 | 4 | 1 | 2 | -4 | -5 | x | x
COc1ccc(/C=N/OCC(=O)NC(c2ccccc2)c2ccccc2)cc1OC | 0 | 21 | -9 | 0 | 89* | -6 | 100* | 0
COC(=O)COc1ccc(S(=O)(=O)NCc2ccncc2)cc1 | 3 | -21 | 2 | -1 | 96* | 0 | 113* | -1
Brc1ccc(OCCCN2CCOCC2)cc1 | 3 | -29 | -3 | 0 | 16* | 2 | 0 | 0
COc1ccc(C(=O)NC(C)c2nc3ccccc3n2C)cc1OC (stereo not given) | 0 | -6 | 9 | -1 | -2 | -2 | x | x
COc1cccc(-c2cc(C(=O)Nc3ccc(N(C)C(C)=O)cc3)c3cc(Br)ccc3n2)c1 | -2 | -23 | 11 | 1 | 19* | -3 | 10 | 1.4*
O=c1sc(Nc2ccccc2)nc2ccccc12 | 4 | -65 | -8 | 1 | -2 | -2 | x | x
Cc1nnc(SCC(=O)Nc2cccc(S(=O)(=O)N(C)c3ccccc3)c2)s1 | -2 | 18 | -3 | 1 | 13* | -2 | 10 | 0
CCCCOc1ccc(NC2=NC3(CCCCC3)N=C(N)N2)cc1 | -2 | -22 | -10 | -1 | -1 | -1 | x | x
CCOC(=O)C1CCN(S(=O)(=O)c2ccc3c(c2)CC(C)N3C(=O)C2CC2)CC1 (stereo not given) | 1 | -9 | 5 | 0 | 17* | 0 | 8 | 0
C/C(=N\O)c1ccco1 | 2 | -13 | 0 | 0 | x | -2 | 3 | 0
Cn1cnnc1SCC(=O)Nc1ccc(F)cc1 | -4 | 1 | -7 | -1 | -9 | 0 | x | x
Cc1cc(-c2cn3ccccc3n2)c(C)n1-c1ccccc1 | 4 | -97 | 12 | 0 | 13* | -5 | 4 | 0
OC[C@H]1O[C@@H](n2cnc3c(NC4CCCC4)ncnc32)[C@H](O)[C@@H]1O | 4 | 7 | 4 | -2 | 3 | 0 | x | x

Screens deposited in PubChem by several laboratories.
